Data as given in ChEMBL document CHEMBL6078712, “Triterpenoid phthalimides as selective anti-cancer agents targeting mitochondrial apoptosis” (Eur J Med Chem, 2025).
Active and inactive are the calls of the source. The calls are words filed in the database; no cut-off is given here.

Tests used:
[1] = Cytotoxicity against human MRC5 cells assessed as inhibition of cell growth incubated for 72 hrs by MTS assay; assay type: toxicity, cell-based
How it was run: (§1)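 MTS assay on eight human cancer lines and two non-tumour fibroblast lines. IC50 is the concentration that inhibits cell growth by 50 %. SD typically up to 15 % of the mean.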

CCRF-CEM [2] = experiment: Inhibition of RNA synthesis in human CCRF-CEM cells at 5 times IC50 incubated for 24 hrs by BrU incorporation based flow cytometry; assay type: functional
How it was run: (§2)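 Fixed in 1 % paraformaldehyde/0.05 % NP-40 (15 min at room temperature, then 4 °C overnight). Stained with cross-reacting anti-BrdU plus FITC secondary (45 min each), then PI/RNase A. Flow cytometry; % BrU-positive cells.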

CCRF-CEM [3] = experiment: Induction of apoptosis in human CCRF-CEM cells assessed as viable cells at 1 times IC50 incubated for 24 hrs by Annexin V-FITC and PI staining based flow cytometric analysis (reference value: 97.4 %); assay type: functional
How it was run: (§3)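 Washed in Ca2+-containing binding buffer, then stained 15 min at room temperature in the dark with Annexin V-FITC and propidium iodide (PI at half the kit-recommended level). Read at once by flow cytometry with a 488 nm laser, ≥10,000 cells. Debris excluded; quadrants viable, early apoptotic, late apoptotic/necrotic, necrotic. Three independent experiments.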

[4] = Plasma protein binding in human assessed as fraction bound at 10 uM incubated for 4 hrs by rapid equilibrium dialysis based RF-MS analysis; assay type: ADME, cell-free; conditions: read-out: PPB (converted)
How it was run: (§4)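 Human plasma stability, plasma protein binding and liver microsome stability, each run in triplicate. Error deviations below 10 %.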

CCRF-CEM [5] = experiment: Induction of apoptosis in human CCRF-CEM cells assessed as downregulation of caspase-3 expression at 5 times IC50 incubated for 24 hrs by Western blotting analysis; assay type: functional, cell-based
How it was run: (§5)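 30 µg protein per lane on SDS-PAGE, transferred to nitrocellulose, blocked in 5 % BSA/TBS-Tween. Primary antibodies overnight at 4 °C (Akt, P-Akt Ser473, STAT-3, caspase-3, PARP, cyclin D, cyclin A, Bcl-xL, Bak, Bid, Bim), then HRP secondary and ECL detection. GAPDH as loading control.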

CCRF-CEM [6] = experiment: Induction of apoptosis in human CCRF-CEM cells assessed as downregulation of BCL-XL expression at 5 times IC50 incubated for 24 hrs by Western blotting analysis; assay type: functional, cell-based; how it was run: as §5
Mitochondrial membrane [7] = experiment: Induction of mitochondrial membrane potential depolarization in human CCRF-CEM cells assessed as fold increase in fluorescence intensity at 5 times IC50 incubated for 24 hrs by JC-1 staining based flow cytometry; assay type: cell membranes
Mitochondrial membrane [8] = experiment: Induction of mitochondrial membrane potential depolarization in human CCRF-CEM cells assessed as fold increase in fluorescence intensity incubated for 24 hrs by JC-1 staining based flow cytometry; assay type: cell membranes
[9] = Stability in human plasma assessed as compound remaining at 2 uM incubated for 15 mins by RF-MS analysis; assay type: ADME, cell-free; conditions: read-out: Stability; how it was run: as §4
CCRF-CEM [10] = experiment: Induction of apoptosis in human CCRF-CEM cells assessed as necrotic cells at 5 times IC50 incubated for 24 hrs by Annexin V-FITC and PI staining based flow cytometric analysis (reference value: 0.4 %); assay type: functional; how it was run: as §3
CCRF-CEM [11] = experiment: Cytotoxicity against human CCRF-CEM cells assessed as inhibition of cell growth incubated for 72 hrs by MTS assay; assay type: functional, cell-based; how it was run: as §1
HCT 116 TP53(-/-) = experiment: Cytotoxicity against human HCT116-p53-null cells assessed as inhibition of cell growth incubated for 72 hrs by MTS assay; assay type: functional, cell-based; how it was run: as §1
U2OS = experiment: Cytotoxicity against human U2OS cells assessed as inhibition of cell growth incubated for 72 hrs by MTS assay; assay type: functional, cell-based; how it was run: as §1
CCRF-CEM [12] = experiment: Induction of cell cycle arrest in human CCRF-CEM cells assessed as downregulation of total STAT3 expression at 5 times IC50 incubated for 24 hrs by Western blotting analysis; assay type: functional, cell-based; how it was run: as §5
[13] = Metabolic stability in human liver microsomes assessed as parent compound remaining at 2 uM incubated for 15 mins in presence of NADPH by RF-MS analysis; assay type: ADME, Microsome; conditions: read-out: Stability; how it was run: as §4
CCRF-CEM [14] = experiment: Inhibition of DNA synthesis in human CCRF-CEM cells at 5 times IC50 incubated for 24 hrs by BrdU incorporation based flow cytometry; assay type: functional
How it was run: (§6)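 Fixed in ice-cold 70 % ethanol, DNA denatured in 2 M HCl for 30 min, neutralised with borax. Stained with anti-BrdU plus FITC secondary, then PI/RNase A for 1 h. Flow cytometry; % BrdU-positive cells.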

[15] = Cytotoxicity against human BJ cells assessed as inhibition of cell growth incubated for 72 hrs by MTS assay; assay type: toxicity, cell-based; how it was run: as §1
CCRF-CEM [16] = experiment: Induction of apoptosis in human CCRF-CEM cells assessed as late apoptotic cells at 5 times IC50 incubated for 24 hrs by Annexin V-FITC and PI staining based flow cytometric analysis (reference value: 0.4 %); assay type: functional; how it was run: as §3
CCRF-CEM [17] = experiment: Induction of apoptosis in human CCRF-CEM cells assessed as early apoptotic cells at 5 times IC50 incubated for 24 hrs by Annexin V-FITC and PI staining based flow cytometric analysis (reference value: 2.1 %); assay type: functional; how it was run: as §3
[18] = Stability in human plasma assessed as compound remaining at 2 uM incubated for 60 mins by RF-MS analysis; assay type: ADME, cell-free; conditions: read-out: Stability; how it was run: as §4
CCRF-CEM [19] = experiment: Inhibition of DNA synthesis in human CCRF-CEM cells at 1 times IC50 incubated for 24 hrs by BrdU incorporation based flow cytometry; assay type: functional; how it was run: as §6
[20] = Cytotoxicity against human K562-Tax cells assessed as inhibition of cell growth incubated for 72 hrs by MTS assay; assay type: functional, cell-based; how it was run: as §1
CCRF-CEM [21] = experiment: Induction of apoptosis in human CCRF-CEM cells assessed as early apoptotic cells at 1 times IC50 incubated for 24 hrs by Annexin V-FITC and PI staining based flow cytometric analysis (reference value: 2.1 %); assay type: functional; how it was run: as §3
CCRF-CEM [22] = experiment: Induction of apoptosis in human CCRF-CEM cells assessed as viable cells at 5 times IC50 incubated for 24 hrs by Annexin V-FITC and PI staining based flow cytometric analysis (reference value: 97.4 %); assay type: functional; how it was run: as §3
CCRF-CEM [23] = experiment: Induction of apoptosis in human CCRF-CEM cells assessed as upregulation of BID expression at 1 to 5 times IC50 incubated for 24 hrs by Western blotting analysis; assay type: functional, cell-based; how it was run: as §5
[24] = Metabolic stability in human liver microsomes assessed as parent compound remaining at 2 uM incubated for 30 mins in presence of NADPH by RF-MS analysis; assay type: ADME, Microsome; conditions: read-out: Stability; how it was run: as §4
CCRF-CEM [25] = experiment: Induction of apoptosis in human CCRF-CEM cells assessed as necrotic cells at 1 times IC50 incubated for 24 hrs by Annexin V-FITC and PI staining based flow cytometric analysis (reference value: 0.4 %); assay type: functional; how it was run: as §3
[26] = Metabolic stability in human liver microsomes assessed as parent compound remaining at 2 uM incubated for 60 mins in presence of NADPH by RF-MS analysis; assay type: ADME, Microsome; conditions: read-out: Stability; how it was run: as §4
[27] = Stability in human plasma assessed as compound remaining at 2 uM incubated for 120 mins by RF-MS analysis; assay type: ADME, cell-free; conditions: read-out: Stability; how it was run: as §4
CEM-DNR = experiment: Cytotoxicity against human CEM-DNR cells assessed as inhibition of cell growth incubated for 72 hrs by MTS assay; assay type: functional, cell-based; how it was run: as §1
CCRF-CEM [28] = experiment: Induction of cell cycle arrest in human CCRF-CEM cells assessed as increase in accumulation of G0/G1 phase at 5 times IC50 incubated for 24 hrs by RNase/PI staining based flow cytometry; assay type: functional
How it was run: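 Propidium iodide staining and flow cytometry with a 488 nm laser, ≥10,000 intact cells. Phase proportions compared with untreated cells; SEM of three independent experiments.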

HCT-116 = experiment: Cytotoxicity against human HCT-116 cells assessed as inhibition of cell growth incubated for 72 hrs by MTS assay; assay type: functional, cell-based; conditions: HCT-116, 72 h; how it was run: as §1
CCRF-CEM [29] = experiment: Induction of cell cycle arrest in human CCRF-CEM cells assessed as downregulation of Cyclin D expression at 5 times IC50 incubated for 24 hrs by Western blotting analysis; assay type: functional, cell-based; how it was run: as §5
CCRF-CEM [30] = experiment: Induction of apoptosis in human CCRF-CEM cells assessed as upregulation of BIM expression at 1 to 5 times IC50 incubated for 24 hrs by Western blotting analysis; assay type: functional, cell-based; how it was run: as §5
CCRF-CEM [31] = experiment: Induction of cell cycle arrest in human CCRF-CEM cells assessed as downregulation of Cyclin A expression at 5 times IC50 incubated for 24 hrs by Western blotting analysis; assay type: functional, cell-based; how it was run: as §5
A549 = experiment: Cytotoxicity against human A549 cells assessed as inhibition of cell growth incubated for 72 hrs by MTS assay; assay type: functional, cell-based; conditions: A549, 72 h; how it was run: as §1
[32] = Stability in human plasma assessed as compound remaining at 2 uM incubated for 30 mins by RF-MS analysis; assay type: ADME, cell-free; conditions: read-out: Stability; how it was run: as §4
CCRF-CEM [33] = experiment: Induction of apoptosis in human CCRF-CEM cells assessed as late apoptotic cells at 1 times IC50 incubated for 24 hrs by Annexin V-FITC and PI staining based flow cytometric analysis (reference value: 0.4 %); assay type: functional; how it was run: as §3
K562 = experiment: Cytotoxicity against human K562 cells assessed as inhibition of cell growth incubated for 72 hrs by MTS assay; assay type: functional, cell-based; conditions: K562, 72 h; how it was run: as §1
CCRF-CEM [34] = experiment: Induction of cell cycle arrest in human CCRF-CEM cells assessed as downregulation of total AKT expression at 5 times IC50 incubated for 24 hrs by Western blotting analysis; assay type: functional, cell-based; how it was run: as §5
CCRF-CEM [35] = experiment: Inhibition of RNA synthesis in human CCRF-CEM cells at 1 times IC50 incubated for 24 hrs by BrU incorporation based flow cytometry; assay type: functional; how it was run: as §2

fraction unbound at 4 h, 10 µM [4]: 0.37 | fold change (FC) (Mitochondrial membrane [7]): > 20 | Activity (Mitochondrial membrane [8]): Dose-dependent-effect | remaining at 0.25 h, 2 µM [9]: 106% | remaining at 0.25 h, 2 µM [13]: 100% | remaining at 1 h, 2 µM [18]: 93% | remaining at 0.5 h, 2 µM [24]: 102% | remaining at 1 h, 2 µM [26]: 97% | remaining at 2 h, 2 µM [27]: 89% | remaining at 0.5 h, 2 µM [32]: 92%
Structure (SMILES): CC1(C)[C@@H](O)CC[C@]2(C)[C@H]3CC[C@@H]4[C@H]5[C@H](c6cc7c(c(-c8ccccc8)c6)C(=O)N(c6ccc(N)cc6)C7=O)CC[C@]5(C(=O)O)CC[C@@]4(C)[C@]3(C)CC[C@@H]12
IC50 at 72 h [1]: 19.4 µM | inhibition (INH) (CCRF-CEM [2]): 45.4% | Activity (CCRF-CEM [3]): 92.4% | Activity (CCRF-CEM [5]): Active | Activity (CCRF-CEM [6]): Active | Activity (CCRF-CEM [10]): 0% | IC50 (CCRF-CEM [11]): 4.09 µM | IC50 (HCT 116 TP53(-/-)): 17.1 µM | IC50 (U2OS): 15.6 µM | Activity (CCRF-CEM [12]): Active | inhibition (INH) (CCRF-CEM [14]): 13.6% | IC50 at 72 h [15]: 40.6 µM | Activity (CCRF-CEM [16]): 4.7% | Activity (CCRF-CEM [17]): 7.8% | inhibition (INH) (CCRF-CEM [19]): 30% | IC50 [20]: 4.34 µM | Activity (CCRF-CEM [21]): 4.8% | Activity (CCRF-CEM [22]): 87.5% | Activity (CCRF-CEM [23]): Active | Activity (CCRF-CEM [25]): 0% | IC50 (CEM-DNR): 6.29 µM | Activity (CCRF-CEM [28]): Active | IC50 (HCT-116): 12 µM | Activity (CCRF-CEM [29]): Active | Activity (CCRF-CEM [30]): Active | Activity (CCRF-CEM [31]): Active | IC50 (A549): 21 µM | Activity (CCRF-CEM [33]): 2.8% | IC50 (K562): 20.9 µM | Activity (CCRF-CEM [34]): Active; Slight Activity Observed | inhibition (INH) (CCRF-CEM [35]): 24%
